Measurements published in ChEMBL document CHEMBL1121641, “Synthesis and anticonvulsant activity of N-(benzoylalkyl)imidazoles and N-(omega-phenyl-omega-hydroxyalkyl)imidazoles” (J Med Chem, 1981).

What was measured:
Mus musculus [1] = assay: Anticonvulsant activity by the maximal electroshock test in mice by intraperitoneal administration; assay type: functional; conditions: ip
Outline: (§1)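 Mice, groups of 10; compounds given ip or po as aqueous solutions or suspensions in 10% aqueous acacia gum. Maximal seizures elicited 30-60 min after dosing by 60-Hz alternating current, 25 mA for 0.2 s via corneal electrodes. Absence of tonic-extensor seizure scored as protection. ED50 by Litchfield-Wilcoxon with 95% confidence limits, or estimated graphically.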

Mus musculus [2] = assay: Anticonvulsant activity was evaluated by the maximal electroshock test in mice, administered orally; assay type: functional; conditions: po; outline: as §1
[3] = Lethal dose in mice determined after intraperitoneal administration.; assay type: toxicity, organism-based; conditions: mouse, in vivo, ip
Outline: (§2)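 Mice dosed ip or po with aqueous solution or suspension in 10% aqueous acacia gum, 10 animals per dose. Mortality recorded over 7 days, with behavioural symptoms observed by the Irwin scheme. LD50 derived from dose–mortality data.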

[4] = Lethal dose determined in mice after oral administration; assay type: toxicity, organism-based; conditions: mouse, in vivo; outline: as §2
[5] = Ionization constant was determined by potentiometric titration at 22 degree C; assay type: physicochemical
Outline: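 Methanolic-aqueous 10⁻³ M solutions of the hydrochloride salts titrated with 0.02 M KOH. Glass-calomel electrode system read on an expanded pH scale. pKa' obtained by the Albert-Serjeant procedure.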

[6] = Partition coefficient (logP); assay type: physicochemical; conditions: octanol/water
Outline: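 Octanol partitioning at room temperature (20 ± 5 °C) with gentle shaking for 6 h, then centrifugation for 15 min at 2000 rpm. Octanol phase quantified by gas chromatography. Amount in the second phase taken as total sample minus the octanol amount.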

Compound	ED50 (Mus musculus [1]) [mg/kg]	ED50 (Mus musculus [2]) [mg/kg]	LD50 [3] [mg/kg]	LD50 [4] [mg/kg]	pKa [5]	logP [6]
O=C(Cn1ccnc1)c1ccc(O)c(O)c1	> 200	> 200	1000			
O=C(Cn1ccnc1)c1cccc(-c2ccccc2)c1	11.2	21	210	750		
Cl.OC(Cn1ccnc1)c1ccccc1-c1ccccc1 (centres undefined)	18.8	24.5	155	300		
O=C(Cn1ccnc1)c1ccc(C2CCCCC2)cc1	62.2	89.9	> 3000	2100		
Cl.OC(Cn1ccnc1)c1ccc(-c2ccccc2)cc1 (centres undefined)	45	31	1150	> 30000		
CCC(C)c1ccc(C(=O)Cn2ccnc2)cc1 (centres undefined)	> 23	> 23	115			
CC(C(=O)c1ccc(-c2ccccc2)cc1)n1ccnc1 (centres undefined)	13.4	> 18	87.5			
CC(C)(C)c1ccc(C(=O)Cn2ccnc2)cc1	> 20	> 20	100			
Cl.Nc1ccc(C(O)Cn2ccnc2)cc1 (centres undefined)	> 175	> 175	875			
CCC1(c2ccccc2)C(=O)NC(=O)NC1=O.Cl [PHENOBARBITAL HYDROCHLORIDE]	22.5	17.6	235	237		
CC(Cn1ccnc1)C(=O)c1ccc(-c2ccccc2)cc1 (centres undefined)	19.5	> 26	130			
O=C(Cn1ccnc1)c1ccc(Oc2ccccc2)cc1	> 20	> 20	100			
COc1ccc(C(=O)Cn2ccnc2)cc1	> 54		270			
O=C(Cn1ccnc1)c1ccc(CCc2ccccc2)cc1	12.7	36.9				
OC(Cn1ccnc1)c1ccc(Cl)cc1 (centres undefined)	31	> 54	270			
Cl.OC(Cn1ccnc1)c1ccccc1 (centres undefined)	> 42		210		6.68	0.99
Cl.O=C1NC(=O)C(c2ccccc2)(c2ccccc2)N1 [PHENYTOIN CHLORIDE]	8.5	9.7				
O=C(Cn1ccnc1)c1ccc(Cl)cc1Cl	> 84	> 84	420			
Cl.OC(Cn1ccnc1)c1cccc(-c2ccccc2)c1 (centres undefined)	15.8	25	180			
CCC(C)c1ccc(C(O)Cn2ccnc2)cc1.Cl (centres undefined)	28.5	31.2	210			
O=C(CCn1ccnc1)c1ccc(-c2ccccc2)cc1	35.1	40.5		1150		
CC(Cn1ccnc1)C(O)c1ccc(-c2ccccc2)cc1.Cl (centres undefined)	25.7	32.3	210			
O=C(Cn1ccnc1)c1ccccc1	> 72		360		6.32	1.03
O=C(Cn1ccnc1)c1ccc(Cl)cc1	> 48	> 48	240			
Cl.O=[N+]([O-])c1ccc(C(O)Cn2ccnc2)cc1 (centres undefined)	98	98	490			
CC(C(=O)c1ccc(CCc2ccccc2)cc1)n1ccnc1 (centres undefined)	> 23	> 23	115			

Compound	ED50 (Mus musculus [1]) [mg/kg]	ED50 (Mus musculus [2]) [mg/kg]	LD50 [3] [mg/kg]	LD50 [4] [mg/kg]	pKa [5]	logP [6]
O=C(Cn1ccnc1)c1ccc(-c2ccccc2)cc1	61.3	78.3	1550	2400		
Cl.Oc1ccc(C(O)Cn2ccnc2)cc1O (centres undefined)	> 230	> 230	1150			
Cl.OC(CCn1ccnc1)c1ccc(-c2ccccc2)cc1 (centres undefined)	44	53.5	360			
Cl.OC(Cn1ccnc1)c1ccc(Oc2ccccc2)cc1 (centres undefined)	31.1	> 48	360			
CC(C)(C(=O)c1ccc(-c2ccccc2)cc1)n1ccnc1	38	42.9	> 3000	1870		
Cl.OC(Cn1ccnc1)c1ccc(C2CCCCC2)cc1 (centres undefined)	53	59.6	490	2700		
Cl.OC(Cn1ccnc1)c1ccc(CCc2ccccc2)cc1 (centres undefined)	5.3	10.2	270	434		
CC(C(O)c1ccc(CCc2ccccc2)cc1)n1ccnc1.Cl (centres undefined)	15	36	180			
O=C(CCn1ccnc1)c1ccc(CCc2ccccc2)cc1	28.6	112	> 3000	2100		
Nc1ccc(C(=O)Cn2ccnc2)cc1	> 72	> 72	360			
O=C(Cn1ccnc1)c1ccccc1Cl			360			
O=C(Cn1ccnc1)c1ccccc1-c1ccccc1	13.5	17.1	115	360		
CC(C(O)c1ccc(-c2ccccc2)cc1)n1ccnc1.Cl (centres undefined)	19.6	24.7	655	570		
O=C(Cn1ccnc1)c1ccc([N+](=O)[O-])cc1	> 72	> 72	360			
COc1ccc(C(O)Cn2ccnc2)cc1.Cl (centres undefined)	> 72		360			
CC(C)(C)c1ccc(C(O)Cn2ccnc2)cc1.Cl (centres undefined)	42	> 42	210			
Cl.Oc1ccc(C(O)Cn2ccnc2)cc1 (centres undefined)	> 200	> 200	1000			
CC(C)(C(O)c1ccc(CCc2ccccc2)cc1)n1ccnc1.Cl (centres undefined)	22.4	> 48	240			
Cl.OC(CCn1ccnc1)c1ccc(CCc2ccccc2)cc1 (centres undefined)	21	24.7	420	560		
CC(C)(C(=O)c1ccc(CCc2ccccc2)cc1)n1ccnc1	29.5	> 36	180			
CC(=O)Nc1ccc(C(=O)Cn2ccnc2)cc1	> 200	> 200	1000			
OC(Cn1ccnc1)c1ccc(Cl)cc1Cl (centres undefined)	39.7	39.7	300			
O=C(Cn1ccnc1)c1ccc(O)cc1	> 150	> 150	750			
CS(=O)(=O)Nc1ccc(C(=O)Cn2ccnc2)cc1	> 300	> 300	> 3000	> 3000		
CC(C)(C(O)c1ccc(-c2ccccc2)cc1)n1ccnc1.Cl (centres undefined)	23.8	25.1	420	2400		
